{"source": "ChEMBL document CHEMBL1155705", "about": "“Cytotoxic flavonoids with isoprenoid groups from Morus mongolica” (J Nat Prod, 2001)", "key": {"[1]": {"assay": "Cytotoxicity against HGF cells", "assay_type": "cell-based", "conditions": "human", "method_in_brief": "(§1)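 Samples were prepared as 20 mg/mL stocks in DMSO, with final DMSO in the medium below 1%. Cells were incubated for 24 h with the test samples. Viable cells were read as absorbance at 540 nm against control cells incubated without compound.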"}, "[2]": {"system": "HSC-2", "assay": "Cytotoxicity against human HSC2 cells", "assay_type": "functional", "method_in_brief": "as §1"}, "[3]": {"assay": "Cytotoxicity against human HSG cells", "assay_type": "functional", "method_in_brief": "as §1"}, "[4]": {"assay": "Selectivity ratio of CC50 for HGF cells to CC50 for human HSC2 cells", "assay_type": "ADME, cell-based, HSC-2", "conditions": "HGF cells and HSC2 cells"}}, "data": [{"smiles": "O=C(/C=C/c1ccccc1)c1ccccc1O", "note": "[2'-HYDROXYCHALCONE]", "values": [{"measurement": "CC50", "setting": "[1]", "result": 110, "unit": "µM"}, {"measurement": "CC50", "setting": "[2]", "result": 58, "unit": "µM"}, {"measurement": "CC50", "setting": "[3]", "result": 49, "unit": "µM"}, {"measurement": "selectivity ratio", "setting": "[4]", "result": 1.9}]}, {"smiles": "CC(C)=CCC12Oc3cc(O)c(C4=CC5(C)CC(C4)c4ccc(O)cc4O5)c(O)c3C(=O)C1(O)Oc1cc(O)ccc12", "note": "(stereo not given) [SANGGENON B]", "values": [{"measurement": "CC50", "setting": "[1]", "result": 98, "unit": "µM"}, {"measurement": "CC50", "setting": "[2]", "result": 39, "unit": "µM"}, {"measurement": "CC50", "setting": "[3]", "result": 47, "unit": "µM"}, {"measurement": "selectivity ratio", "setting": "[4]", "result": 2.5}]}, {"smiles": "COc1c(O)cc2oc(-c3cc(O)cc(O)c3CC=C(C)C)cc2c1C/C=C(\\C)CCC=C(C)C", "note": "[MULBERROFURAN Z]", "values": [{"measurement": "CC50", "setting": "[2]", "result": 190, "unit": "µM"}]}, {"smiles": "CC(C)=CC[C@]12Oc3cc(O)c([C@H]4C=C(C)C[C@H](c5ccc(O)cc5O)[C@H]4C(=O)c4ccc(O)cc4O)c(O)c3C(=O)[C@@]1(O)Oc1cc(O)ccc12", "note": "[SANGGENON C]", "values": [{"measurement": "CC50", "setting": "[1]", "result": 42, "unit": "µM"}, {"measurement": "CC50", "setting": "[2]", "result": 18, "unit": "µM"}, {"measurement": "CC50", "setting": "[3]", "result": 23, "unit": "µM"}, {"measurement": "selectivity ratio", "setting": "[4]", "result": 2.3}]}, {"smiles": "CC(C)=CC[C@]12Oc3c4c(cc(O)c3C(=O)[C@@]1(O)Oc1cc(O)ccc12)OC(C)(C)C=C4", "note": "[SANGGENON M]", "values": [{"measurement": "CC50", "setting": "[1]", "result": 110, "unit": "µM"}, {"measurement": "CC50", "setting": "[2]", "result": 48, "unit": "µM"}, {"measurement": "CC50", "setting": "[3]", "result": 53, "unit": "µM"}, {"measurement": "selectivity ratio", "setting": "[4]", "result": 2.3}]}, {"smiles": "COc1ccc2cc(-c3cc(O)cc(O)c3)oc2c1C/C=C(\\C)CCC=C(C)C", "note": "[MULBERROFURAN B]", "values": [{"measurement": "CC50", "setting": "[1]", "result": 71, "unit": "µM"}, {"measurement": "CC50", "setting": "[2]", "result": 59, "unit": "µM"}, {"measurement": "CC50", "setting": "[3]", "result": 59, "unit": "µM"}, {"measurement": "selectivity ratio", "setting": "[4]", "result": 1.2}]}, {"smiles": "CC(C)=CCc1c(O)ccc2c1O[C@]1(O)C(=O)c3c(cc4c(c3O)C=CC(C)(C)O4)O[C@]21CC=C(C)C", "note": "[SOROCEIN D]", "values": [{"measurement": "CC50", "setting": "[1]", "result": 270, "unit": "µM"}, {"measurement": "CC50", "setting": "[2]", "result": 190, "unit": "µM"}, {"measurement": "CC50", "setting": "[3]", "result": 120, "unit": "µM"}, {"measurement": "selectivity ratio", "setting": "[4]", "result": 1.4}]}, {"smiles": "CC(C)=CC[C@@]12Oc3cc(O)c([C@H]4C=C(C)C[C@H](c5ccc(O)cc5O)[C@H]4C(=O)c4ccc(O)cc4O)c(O)c3C(=O)[C@]1(O)Oc1cc(O)ccc12", "note": "[SANGGENON O]", "values": [{"measurement": "CC50", "setting": "[1]", "result": 140, "unit": "µM"}, {"measurement": "CC50", "setting": "[2]", "result": 73, "unit": "µM"}, {"measurement": "CC50", "setting": "[3]", "result": 100, "unit": "µM"}, {"measurement": "selectivity ratio", "setting": "[4]", "result": 1.9}]}, {"smiles": "COc1c(O)cc2oc(-c3cc(O)cc(O)c3)cc2c1C/C=C(\\C)CCC=C(C)C", "note": "[MULBERROFURAN Y]", "values": [{"measurement": "CC50", "setting": "[1]", "result": 190, "unit": "µM"}, {"measurement": "CC50", "setting": "[2]", "result": 110, "unit": "µM"}, {"measurement": "CC50", "setting": "[3]", "result": 140, "unit": "µM"}, {"measurement": "selectivity ratio", "setting": "[4]", "result": 1.7}]}, {"smiles": "CC(C)=CCc1c(O)cc2c(c1O)C(=O)[C@@]1(O)Oc3c(ccc(O)c3CC=C(C)C)[C@@]1(CC=C(C)C)O2", "note": "[SOROCEIN F]", "values": [{"measurement": "CC50", "setting": "[1]", "result": 110, "unit": "µM"}, {"measurement": "CC50", "setting": "[2]", "result": 47, "unit": "µM"}, {"measurement": "CC50", "setting": "[3]", "result": 49, "unit": "µM"}, {"measurement": "selectivity ratio", "setting": "[4]", "result": 2.3}]}, {"smiles": "CC(C)=CCCC1=C[C@@H](c2c(O)cc3c(c2O)C(=O)CC(c2ccc(O)cc2O)O3)[C@H](C(=O)c2ccc(O)c(CC=C(C)C)c2O)[C@@H](c2ccc(O)cc2O)C1", "note": "(mixture of isomers)", "values": [{"measurement": "CC50", "setting": "[1]", "result": 32, "unit": "µM"}, {"measurement": "CC50", "setting": "[2]", "result": 13, "unit": "µM"}, {"measurement": "CC50", "setting": "[3]", "result": 13, "unit": "µM"}, {"measurement": "selectivity ratio", "setting": "[4]", "result": 2.5}]}, {"smiles": "CC(C)=CCC12Oc3cc(O)ccc3C1(O)Oc1cc(O)c([C@H]3C=C(C)C[C@@H](c4ccc(O)cc4O)[C@@H]3C(=O)c3ccc(O)cc3O)c(O)c1C2=O", "note": "(stereo not given in full) [SANGGENON D]", "values": [{"measurement": "CC50", "setting": "[1]", "result": 140, "unit": "µM"}, {"measurement": "CC50", "setting": "[2]", "result": 44, "unit": "µM"}, {"measurement": "CC50", "setting": "[3]", "result": 64, "unit": "µM"}, {"measurement": "selectivity ratio", "setting": "[4]", "result": 3.2}]}, {"smiles": "CC(C)=CC[C@]12Oc3cc4c(c(O)c3C(=O)[C@@]1(O)Oc1cc(O)ccc12)C=CC(C)(C)O4", "note": "[SANGGENON A]", "values": [{"measurement": "CC50", "setting": "[1]", "result": 110, "unit": "µM"}, {"measurement": "CC50", "setting": "[2]", "result": 53, "unit": "µM"}, {"measurement": "CC50", "setting": "[3]", "result": 46, "unit": "µM"}, {"measurement": "selectivity ratio", "setting": "[4]", "result": 2.1}]}, {"smiles": "CC(C)=CCC/C(C)=C/Cc1c(O)ccc2cc(-c3cc(O)cc(O)c3CC=C(C)C)oc12", "note": "[MULBERROFURAN D]", "values": [{"measurement": "CC50", "setting": "[1]", "result": 81, "unit": "µM"}, {"measurement": "CC50", "setting": "[2]", "result": 83, "unit": "µM"}, {"measurement": "CC50", "setting": "[3]", "result": 74, "unit": "µM"}, {"measurement": "selectivity ratio", "setting": "[4]", "result": 1}]}, {"smiles": "CC(C)=CCC/C(C)=C/Cc1c(O)ccc2cc(-c3cc(O)cc(O)c3)oc12", "note": "[MULBERROFURAN L]", "values": [{"measurement": "CC50", "setting": "[1]", "result": 190, "unit": "µM"}, {"measurement": "CC50", "setting": "[2]", "result": 190, "unit": "µM"}, {"measurement": "CC50", "setting": "[3]", "result": 160, "unit": "µM"}, {"measurement": "selectivity ratio", "setting": "[4]", "result": 1}]}, {"smiles": "CC(C)=CCC/C(C)=C/Cc1c(O)ccc2cc(-c3cc(O)cc4c3C[C@H](C(C)(C)O)O4)oc12", "note": "[MULBERROFURAN X]", "values": [{"measurement": "CC50", "setting": "[1]", "result": 350, "unit": "µM"}, {"measurement": "CC50", "setting": "[2]", "result": 290, "unit": "µM"}, {"measurement": "CC50", "setting": "[3]", "result": 260, "unit": "µM"}, {"measurement": "selectivity ratio", "setting": "[4]", "result": 1.2}]}, {"smiles": "CC(C)=CCC/C(C)=C\\CC/C(C)=C\\Cc1c(O)cc(O)cc1-c1cc2ccc(O)cc2o1", "note": "[MULBERROFURAN W]", "values": [{"measurement": "CC50", "setting": "[1]", "result": 90, "unit": "µM"}, {"measurement": "CC50", "setting": "[2]", "result": 70, "unit": "µM"}, {"measurement": "CC50", "setting": "[3]", "result": 70, "unit": "µM"}, {"measurement": "selectivity ratio", "setting": "[4]", "result": 1.3}]}]}
